Source: ChEMBL document CHEMBL1149900, “ent-Labdane diterpenoid lactone stereoisomers from Andrographis paniculata” (2008)

Tested on: HL-60
Experiment: Antiproliferative activity against human HL60 cells by trypan blue assay
Assay type: functional
Summary of the method: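 HL-60 cells seeded at 1 × 10^5 cells/mL, exposed to test compound at 5, 10, 20, 40 or 60 µM for 3 days. Viable growth scored by trypan blue staining, with total cells counted on a hemocytometer. GI50 taken as the concentration halving cell growth. Reported as mean ± SD of three independent experiments, with adriamycin as positive control.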

SMILES | GI50
C=C1CC[C@@H]2[C@](C)(CO)[C@H](O)CC[C@@]2(C)[C@@H]1C/C=C1\C(=O)OC[C@H]1O | 6.3 µM
C=C1CC[C@@H]2[C@](C)(CO)CCC[C@@]2(C)[C@@H]1CCC1=CCOC1=O [ANDROGRAPANIN] | 20 µM
C=C1[C@@H](CCC2=CCOC2=O)[C@]2(C)CC[C@@H](O)[C@@](C)(CO)[C@H]2C[C@@H]1O | 25.2 µM
C=C1CC[C@@H]2[C@](C)(CO)[C@H](O)CC[C@@]2(C)[C@@H]1CCC1=CCOC1=O [DEOXYANDROGRAPHOLIDE] | 25.5 µM
C=C1CC[C@@H]2[C@](C)(CO[C@@H]3O[C@H](CO)[C@@H](O)[C@H](O)[C@H]3O)CCC[C@@]2(C)[C@@H]1CCC1=CCOC1=O [NEOANDROGRAPHOLIDE] | 26.7 µM
C=C1CC[C@@H]2[C@](C)(CO)[C@H](O)CC[C@@]2(C)[C@@H]1/C=C/C1=CC(OC)OC1=O (some centres undefined) | 26.4 µM
C=C1CC[C@H]2[C@@](C)(CCC(=O)[C@@]2(C)CO)[C@@H]1/C=C/C1=CCOC1=O | 19.2 µM
COc1cccc2c1C(=O)c1c(O)c3c(c(O)c1C2=O)C[C@@](O)(C(=O)CO)C[C@@H]3O[C@H]1C[C@H](N)[C@H](O)[C@H](C)O1 [DOXORUBICIN] | 0.018 µM
C=C1CC[C@@H]2[C@](C)(CO)[C@H](O)CC[C@@]2(C)[C@@H]1C[C@H](O)[C@@H]1C(=O)OC[C@H]1O | 24.4 µM
C=C1CC[C@@H]2[C@](C)(CO)[C@H](O)CC[C@@]2(C)[C@@H]1C/C=C1/C(=O)OC[C@H]1O [ANDROGRAPHOLIDE] | 9.33 µM
C=C1CC[C@@H]2[C@](C)(CO)CCC[C@@]2(C)[C@@H]1CC/C(=C/CO)CO | 20.4 µM
C=C1CC[C@@H]2[C@](C)(CO)[C@H](O)CC[C@@]2(C)[C@@H]1/C=C/C1=CCOC1=O | 25.6 µM
C=C1CC[C@@H]2[C@](C)(CO)[C@H](O)CC[C@@]2(C)[C@@H]1C[C@@H](O)[C@H]1C(=O)OC[C@H]1O | 26.6 µM
C=C1CC[C@@H]2[C@](C)(CO)[C@H](O)CC[C@@]2(C)[C@@H]1CCO | 24.9 µM
C=C1CC[C@@H]2[C@](C)(CO[C@@H]3O[C@H](CO)[C@@H](O)[C@H](O)[C@H]3O)[C@H](O)CC[C@@]2(C)[C@@H]1C/C=C1/C(=O)OC[C@H]1O [ANDROGRAPHISIDE] | 28.8 µM
C=C1CC[C@@H]2[C@](C)(CO)[C@H](O)CC[C@@]2(C)[C@@H]1CC/C(=C/CO)C(=O)O | 22.4 µM
C=C1CC[C@@H]2[C@](C)(CO)[C@H](O)CC[C@@]2(C)[C@@H]1/C=C/C(=O)O | 28.8 µM
C=C1CC[C@H]2[C@@](C)(CCC(=O)[C@@]2(C)CO)[C@@H]1CCC1=CCOC1=O | 22.8 µM
C=C1[C@H](O)C[C@@H]2[C@](C)(CO)[C@H](O)CC[C@@]2(C)[C@@H]1CCC1=CCOC1=O | 22.5 µM
